Seven molecules from ChEMBL document CHEMBL4024710, “Discovery of novel 1,2,3,4-tetrahydrobenzo[4, 5]thieno[2, 3-c]pyridine derivatives as potent and selective CYP17 inhibitors” (Eur J Med Chem, 2017) can be followed below.

The target of data set [1] is T1, Steroid 17-alpha-hydroxylase/17,20 lyase (Rattus norvegicus, UniProt P11715).
T1 sequence (P11715 whole entry): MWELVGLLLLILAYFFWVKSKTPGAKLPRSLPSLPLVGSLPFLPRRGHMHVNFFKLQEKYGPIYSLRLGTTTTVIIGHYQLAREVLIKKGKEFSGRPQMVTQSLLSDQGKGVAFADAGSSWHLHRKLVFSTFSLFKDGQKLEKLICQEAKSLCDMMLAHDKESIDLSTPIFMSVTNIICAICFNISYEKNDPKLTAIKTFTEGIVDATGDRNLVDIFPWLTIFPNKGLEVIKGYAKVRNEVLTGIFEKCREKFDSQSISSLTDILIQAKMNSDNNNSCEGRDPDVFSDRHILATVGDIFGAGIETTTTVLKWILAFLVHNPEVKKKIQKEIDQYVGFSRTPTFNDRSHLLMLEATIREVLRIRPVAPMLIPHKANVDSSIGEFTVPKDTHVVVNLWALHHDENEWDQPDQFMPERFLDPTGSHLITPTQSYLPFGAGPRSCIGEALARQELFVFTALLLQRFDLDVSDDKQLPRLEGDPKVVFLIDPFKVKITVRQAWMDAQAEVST
Kind of data set: Inhibition of CYP17 in Sprague-Dawley rat testes microsomes using 17-alpha hydroxyprogesterone as substrate and NADPH as cofactor pretreated for 5 mins followed by substrate and cofactor addition after 60 mins by LC/Ms analysis. On the set-up: species or system Testis. In outline: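 Rat testis microsomes from male SD rats weighing 220–250 g, prepared at 4 °C by differential centrifugation (9000 g, then 105,000 g pellet). 2 µg protein in 0.05 M phosphate pH 7.5 preincubated with inhibitor 5 min at 25 °C. Started with 10 µM 17α-hydroxyprogesterone plus 4.2 mM NADPH, 60 min at 25 °C, stopped with methanol. Androstenedione measured by LC/MS; IC50 is the mean of at least three experiments.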

The target of data set [2] is T2, Steroid 17-alpha-hydroxylase/17,20 lyase (Homo sapiens, UniProt P05093).
T2 sequence (P05093 whole entry): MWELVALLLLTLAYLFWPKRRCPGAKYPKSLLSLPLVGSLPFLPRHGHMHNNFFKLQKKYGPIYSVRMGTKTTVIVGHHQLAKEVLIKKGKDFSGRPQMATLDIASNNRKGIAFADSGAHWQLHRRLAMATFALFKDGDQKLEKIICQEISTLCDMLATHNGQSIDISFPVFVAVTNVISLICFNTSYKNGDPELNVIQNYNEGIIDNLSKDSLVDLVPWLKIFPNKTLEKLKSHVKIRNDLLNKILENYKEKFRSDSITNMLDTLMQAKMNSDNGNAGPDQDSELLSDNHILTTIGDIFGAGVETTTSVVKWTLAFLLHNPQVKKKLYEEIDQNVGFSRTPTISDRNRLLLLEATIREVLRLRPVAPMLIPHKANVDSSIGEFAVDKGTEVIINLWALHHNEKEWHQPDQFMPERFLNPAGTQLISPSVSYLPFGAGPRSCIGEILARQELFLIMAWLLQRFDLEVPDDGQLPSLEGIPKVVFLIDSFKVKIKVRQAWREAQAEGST
As to the kind of experiment: Inhibition of recombinant human CYP17 expressed in human A549 cell membranes using 17-alpha hydroxyprogesterone as substrate and NADPH as cofactor pretreated for 5 mins followed by substrate and cofactor addition after 60 mins by LC/MS analysis. In short, it runs like this: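 Enzyme source was purified membranes of A549 cells expressing human CYP17 from an adenoviral vector. 2 µg membrane protein in 0.05 M phosphate pH 7.5 with inhibitor, preincubated 5 min at 25 °C. Reaction started with 10 µM 17α-hydroxyprogesterone and 4.2 mM NADPH, run 60 min at 25 °C, methanol stop. Androstenedione quantified by LC/MS; IC50 is the mean of at least three experiments.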

A further data set concerns the target Cytochrome P450 3A4 (Homo sapiens, UniProt P08684). As to the kind of experiment: Inhibition of human hepatic CYP3A4. Type of data set: ADME.
Data set [3] deals with T3, CYP1A2 (Homo sapiens, UniProt P05177).
T3 sequence (P05177 whole entry): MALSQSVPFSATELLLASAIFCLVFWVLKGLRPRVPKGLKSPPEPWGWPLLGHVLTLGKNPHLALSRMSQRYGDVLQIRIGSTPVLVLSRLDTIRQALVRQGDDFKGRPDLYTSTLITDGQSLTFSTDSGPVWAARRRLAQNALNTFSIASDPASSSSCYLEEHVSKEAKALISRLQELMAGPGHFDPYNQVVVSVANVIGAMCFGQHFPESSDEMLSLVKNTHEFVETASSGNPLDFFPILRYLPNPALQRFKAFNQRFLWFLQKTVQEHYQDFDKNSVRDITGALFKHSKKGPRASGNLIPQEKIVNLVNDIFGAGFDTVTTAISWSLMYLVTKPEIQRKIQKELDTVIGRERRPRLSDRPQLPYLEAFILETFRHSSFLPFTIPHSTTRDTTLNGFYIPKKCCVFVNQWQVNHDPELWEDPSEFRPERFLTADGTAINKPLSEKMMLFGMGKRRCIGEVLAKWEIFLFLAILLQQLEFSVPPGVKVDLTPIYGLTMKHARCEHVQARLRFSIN
As to the kind of experiment: Inhibition of human hepatic CYP1A2 at 1 uM relative to control. Type of data set: ADME.

In data set [4] the target is T3, CYP1A2. As to the kind of experiment: Inhibition of human hepatic CYP1A2 at 10 uM relative to control. Type of data set: ADME.
In data set [5] the target is T4, CYP2C9 (Homo sapiens, UniProt P11712). Kind of data set: Inhibition of human hepatic CYP2C9 at 1 uM relative to control. Type of data set: ADME.
Data set [6] addresses T4, CYP2C9. As to the kind of experiment: Inhibition of human hepatic CYP2C9 at 10 uM relative to control. Type of data set: ADME.
Data set [7] addresses T5, CYP2C19 (Homo sapiens, UniProt P33261). As to the kind of experiment: Inhibition of human hepatic CYP2C19 at 1 uM relative to control. It counts as ADME.
The target of data set [8] is T5, CYP2C19. Kind of data set: Inhibition of human hepatic CYP2C19 at 10 uM relative to control. It counts as ADME.
Data set [9] concerns the target T6, CYP2D6 (Homo sapiens, UniProt P10635). Kind of data set: Inhibition of human hepatic CYP2D6 at 1 uM relative to control. It counts as ADME.
Data set [10] has as its target T6, CYP2D6. As to the kind of experiment: Inhibition of human hepatic CYP2D6 at 10 uM relative to control. It counts as ADME.
The target in data set [11] is T2, Steroid 17-alpha-hydroxylase/17,20 lyase. Kind of data set: Residual CYP17 activity in human NCI-H295R cells assessed as testosterone production at 1 uM measured after 72 hrs relative to control.
For data set [12] the target is unchanged. Kind of data set: Potency index, ratio of abiraterone IC50 to compound IC50 for recombinant human CYP17 expressed in human A549 cell membranes. Type of data set: cell-based. In short, it runs like this:
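Human CYP17 came from purified membranes of A549 cells expressing the cloned gene through an adenoviral system. 2 µg membrane protein was preincubated with inhibitor in 0.05 M phosphate buffer, pH 7.5, at 25 °C for 5 min. The reaction was started with 10 µM 17α-hydroxyprogesterone and 4.2 mM NADPH, run 60 min at 25 °C and stopped with methanol. Androstenedione was quantified by LC/MS.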

Another data set relates to Rattus norvegicus. As to the kind of experiment: Suppression of serum testosterone levels in po dosed Sprague-Dawley rat administered as single dose measured up to 24 hrs post dose by ELISA. It counts as functional, organism-based. In short, it runs like this:
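Serum was sampled before dosing and at 2, 4, 8 and 24 h. Testosterone was measured by ELISA and expressed as % of the mean pretreatment value; mean ± SEM, n = 6.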

T5 sequence (P33261 whole entry): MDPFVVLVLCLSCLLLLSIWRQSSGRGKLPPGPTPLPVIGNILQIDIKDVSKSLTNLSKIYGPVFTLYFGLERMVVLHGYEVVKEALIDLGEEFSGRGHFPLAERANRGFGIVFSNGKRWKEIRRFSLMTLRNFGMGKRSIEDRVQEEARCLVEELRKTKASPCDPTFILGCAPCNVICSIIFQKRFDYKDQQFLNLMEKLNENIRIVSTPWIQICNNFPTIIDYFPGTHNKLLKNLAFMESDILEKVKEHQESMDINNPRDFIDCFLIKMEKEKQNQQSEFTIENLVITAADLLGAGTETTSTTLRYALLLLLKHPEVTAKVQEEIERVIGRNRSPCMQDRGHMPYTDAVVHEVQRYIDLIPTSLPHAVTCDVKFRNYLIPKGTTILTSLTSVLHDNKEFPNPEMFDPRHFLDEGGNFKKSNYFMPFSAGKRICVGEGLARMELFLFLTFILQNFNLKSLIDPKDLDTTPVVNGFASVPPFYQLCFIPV
Cytochrome P450 3A4, sequence (P08684 whole entry): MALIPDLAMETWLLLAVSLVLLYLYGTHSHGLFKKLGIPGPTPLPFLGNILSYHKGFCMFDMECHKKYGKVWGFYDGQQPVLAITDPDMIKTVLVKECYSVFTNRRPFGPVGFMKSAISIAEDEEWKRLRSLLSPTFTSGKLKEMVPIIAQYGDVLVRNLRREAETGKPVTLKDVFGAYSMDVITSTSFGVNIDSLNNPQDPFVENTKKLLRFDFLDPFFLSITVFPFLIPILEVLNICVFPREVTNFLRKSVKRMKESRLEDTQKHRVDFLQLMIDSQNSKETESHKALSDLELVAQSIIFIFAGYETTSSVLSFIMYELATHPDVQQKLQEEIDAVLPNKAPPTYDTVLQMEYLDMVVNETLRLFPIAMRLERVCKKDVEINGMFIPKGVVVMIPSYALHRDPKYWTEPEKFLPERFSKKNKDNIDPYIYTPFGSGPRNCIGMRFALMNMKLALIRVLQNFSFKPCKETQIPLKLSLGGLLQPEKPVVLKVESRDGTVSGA
T4 sequence (P11712 whole entry): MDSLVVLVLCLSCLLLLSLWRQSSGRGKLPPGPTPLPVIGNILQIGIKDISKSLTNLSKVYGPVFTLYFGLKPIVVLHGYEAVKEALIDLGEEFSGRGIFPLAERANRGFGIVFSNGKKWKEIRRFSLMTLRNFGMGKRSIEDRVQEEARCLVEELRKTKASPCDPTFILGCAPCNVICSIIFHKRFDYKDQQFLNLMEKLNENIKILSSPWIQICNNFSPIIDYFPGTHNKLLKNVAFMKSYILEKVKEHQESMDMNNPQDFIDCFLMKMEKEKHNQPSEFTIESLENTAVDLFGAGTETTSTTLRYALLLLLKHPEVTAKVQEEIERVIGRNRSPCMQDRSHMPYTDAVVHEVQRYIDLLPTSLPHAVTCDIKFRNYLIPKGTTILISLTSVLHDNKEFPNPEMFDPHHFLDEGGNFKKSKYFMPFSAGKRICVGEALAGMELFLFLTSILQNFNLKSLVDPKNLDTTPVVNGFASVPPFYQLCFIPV
T6 sequence (P10635 whole entry): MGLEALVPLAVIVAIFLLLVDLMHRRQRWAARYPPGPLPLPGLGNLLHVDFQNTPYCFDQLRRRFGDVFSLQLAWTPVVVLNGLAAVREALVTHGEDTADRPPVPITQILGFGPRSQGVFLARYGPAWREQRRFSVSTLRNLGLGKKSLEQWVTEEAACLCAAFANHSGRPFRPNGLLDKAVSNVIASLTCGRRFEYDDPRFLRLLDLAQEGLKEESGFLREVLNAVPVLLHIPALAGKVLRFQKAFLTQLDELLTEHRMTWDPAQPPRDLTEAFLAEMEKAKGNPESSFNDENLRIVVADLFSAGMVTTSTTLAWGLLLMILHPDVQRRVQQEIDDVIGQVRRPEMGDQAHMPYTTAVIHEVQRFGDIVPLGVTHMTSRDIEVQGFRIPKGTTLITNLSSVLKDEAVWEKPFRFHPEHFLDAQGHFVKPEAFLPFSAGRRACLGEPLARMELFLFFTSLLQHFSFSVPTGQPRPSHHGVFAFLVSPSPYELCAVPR

On to `Oc1ccc2sc3c(c2c1)CCN(Cc1cccnc1)C3`, for which the IC50 worked out at 20.9 nM in [1], 23.7 nM in data set [2] and 5280 nM on Cytochrome P450 3A4. Moreover, the inhibition at 1 µM against CYP1A2 [3] worked out at 25.4%; against CYP2C9 [5], 0%; at CYP2C19 [7], 7.9%; against CYP2D6 [9] it was 1.3%. Also, the inhibition at 10 µM worked out at 71.2% against CYP1A2 [4], 17.5% against CYP2C9 [6], 71.6% at CYP2C19 [8] and 18.9% against CYP2D6 [10].
With `COc1cncc(CN2CCc3c(sc4ccc(F)cc34)C2)c1`, the IC50 in data set [1] stood at 33.9 nM; in [2], 45 nM; against Cytochrome P450 3A4, 6530 nM. In addition, the inhibition at 1 µM came out at 8.7% at CYP1A2 [3], 0% at CYP2C9 [5], 0% against CYP2C19 [7] and 21.7% against CYP2D6 [9]. In addition, the inhibition at 10 µM is 61.2% at CYP1A2 [4], 53.8% on CYP2C9 [6], 84.9% at CYP2C19 [8] and 76.1% at CYP2D6 [10].
With `Fc1ccc2sc3c(c2c1)CCN(Cc1c[nH]cn1)C3`, the values for the IC50 (in [1]; in [2]; at Cytochrome P450 3A4) were 29.8 nM, 24.3 nM and 685 nM, respectively. The inhibition at 1 µM was 87.9% on CYP1A2 [3], 98.5% on CYP2C9 [5], 91.2% at CYP2C19 [7] and 35.7% on CYP2D6 [9]. In addition, the inhibition at 10 µM on CYP1A2 [4] is 99.4%; against CYP2C9 [6] it was 100%; against CYP2C19 [8], 98.7%; on CYP2D6 [10], 49.6%.
As for `C[C@]12CC[C@H](O)CC1=CC[C@@H]1[C@@H]2CC[C@]2(C)C(c3cccnc3)=CC[C@@H]12` [ABIRATERONE], the IC50 in [1] was 24.7 nM. Also, the inhibition at 1 µM against CYP1A2 [3] stood at 34%; at CYP2C9 [5] it was 31.6%; on CYP2C19 [7] it was 39.6%; at CYP2D6 [9], 10.4%. The inhibition at 10 µM at CYP1A2 [4] is 92.5%; on CYP2C9 [6], 82.5%; at CYP2C19 [8], 91.6%; against CYP2D6 [10], 78.5%. In addition, the residual activity at 1 µM in data set [11] came to 74%.
Consider `Fc1cncc(CN2CCc3c(sc4ccc(F)cc34)C2)c1`, for which the IC50 in data set [1] was 56.5 nM; in data set [2], 45.4 nM; at Cytochrome P450 3A4 it was 9030 nM. Moreover, the inhibition at 1 µM against CYP1A2 [3] is 10.6%; at CYP2C9 [5] it was 0%; against CYP2C19 [7], 5.3%; on CYP2D6 [9], 50.8%. Further, the inhibition at 10 µM against CYP1A2 [4] worked out at 69.5%; at CYP2C9 [6] it was 51.6%; on CYP2C19 [8], 61.3%; against CYP2D6 [10], 62.5%.
Take `Cc1ccncc1CN1CCc2c(sc3ccc(F)cc23)C1`: the IC50 in data set [1] turned out to be 15.8 nM; in [2], 20.1 nM; against Cytochrome P450 3A4, 8560 nM. For the same molecule, the “Ratio IC50” value in [12] is given as 1.5. The inhibition at 1 µM on CYP1A2 [3] was determined as 16.3%; against CYP2C9 [5], 0%; against CYP2C19 [7] it was 11.7%; at CYP2D6 [9], 12%. Further, the inhibition at 10 µM on CYP1A2 [4] came to 62.2%; at CYP2C9 [6], 21.8%; against CYP2C19 [8], 65.2%; against CYP2D6 [10], 56.8%. Besides, the Activity result in the data set with Rattus norvegicus was “Dose-dependent effect”. The residual activity at 1 µM in data set [11] turned out to be 52%.
Turning to `Fc1ccc2sc3c(c2c1)CCN(Cc1cccnc1)C3`, the concentration for half-maximal inhibition (IC50) in [1] was determined as 28.1 nM; in data set [2], 29 nM; against Cytochrome P450 3A4 it was 7900 nM. The inhibition at 1 µM on CYP1A2 [3] was 20.6%; on CYP2C9 [5] it was 6.6%; on CYP2C19 [7] it was 47.3%; against CYP2D6 [9], 37.5%. The inhibition at 10 µM is 71.6% against CYP1A2 [4], 53.2% at CYP2C9 [6], 92.5% on CYP2C19 [8] and 83.7% against CYP2D6 [10].

By IC50 is commonly meant the concentration needed to halve the response being measured. What is called inhibition is the relative decrease from the control value, in per cent. Read a high inhibition as strong suppression. The term residual activity denotes the signal under treatment as a percentage of the control signal.
